Four compounds from ChEMBL document CHEMBL1138516, “Synthesis and biophysical characterization of chlorambucil anticancer ether lipid prodrugs” (J Med Chem, 2009) can be followed below.

Broadly, the IC50 is the point on the concentration scale where inhibition reaches its midpoint.

Where only a bound is given, the exact number is not on record here.

What all share (assay type): functional, cell-based
Test [1] can be described thus: Cytotoxicity against human ES2 cells assessed as cell viability after 48 hrs by MTT assay. To be noted: ES-2, 48 h. The essentials:
(§1)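 HT-29 colon and ES-2 ovarian cells were grown in McCoy's 5A with 10% FCS and 1% Pen-Strep, and MT-3 breast cells in RPMI. Cells were seeded at 1 × 10⁴ per well 24 h before dosing. Free drug was given in DMSO/water (final DMSO max 0.5%). Liposomes were diluted in PBS, with lipid content set by phosphorus analysis. Exposure lasted 24 h, then cells were washed and kept 48 h in complete medium.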

The test system of test [2] is HT-29. Description: Cytotoxicity against human HT-29 cells assessed as cell viability after 48 hrs by MTT assay. Particulars: HT-29, 48 h. The essentials:
as §1
A general note: Tetrazolium dyes change colour on reduction, which living cells bring about.

Test [3] in a line: Cytotoxicity against human MT3 cells assessed as cell viability after 48 hrs by MTT assay. Particulars: MT-3, 48 h. The essentials: as §1
Test [4] can be described thus: Cytotoxicity against human MT3 cells assessed as cell viability after 48 hrs by MTT assay in presence of Agkistrodon piscivorus secreted PLA2. Particulars: MT-3, 48 h. The procedure, abridged:
(§2)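 These lines follow the same protocol: HT-29 and ES-2 cells in McCoy's 5A with 10% FCS and 1% Pen-Strep, MT-3 cells in RPMI, seeded at 1 × 10⁴ per well 24 h ahead. Liposomal prodrugs in PBS were given with Agkistrodon piscivorus piscivorus venom sPLA₂ at 5 nM final. Exposure lasted 24 h, then cells were washed and given 48 h recovery in complete medium.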

The test system of test [5] is HT-29. Description: Cytotoxicity against human HT-29 cells assessed as cell viability after 48 hrs by MTT assay in presence of Agkistrodon piscivorus secreted PLA2. Particulars: HT-29, 48 h. The procedure, abridged: as §2
The nature of test [6]: Cytotoxicity against human ES2 cells assessed as cell viability after 48 hrs by MTT assay in presence of Agkistrodon piscivorus secreted PLA2. Particulars: ES-2, 48 h. The essentials:
as §2

Regarding `CCCCCCCCCCCCCCCCCCOC[C@@H](O)COP(=O)([O-])OCC[N+](C)(C)C`, the figures for the half-inhibitory concentration (IC50) in test [1], in test [2] and in test [3] were 30 µM, 18 µM and 35 µM, respectively.

As for `O=C(O)CCCc1ccc(N(CCCl)CCCl)cc1` [CHLORAMBUCIL], the concentration for half-maximal inhibition (IC50) in test [1] came out at 34 µM; in test [2], 70 µM; in test [3], 95 µM.

As to `CCCCCCCCCCCCCCCCCCOC[C@H](COP(=O)([O-])OCC[N+](C)(C)C)OC(=O)CCCc1ccc(N(CCCl)CCCl)cc1`, the half-inhibitory concentration (IC50) was greater than 200 µM in test [2], 36 µM in test [4], 32 µM in test [5] and greater than 200 µM in test [3].

Consider `CCCCCCCCCCCCCCCCCCOC[C@H](COP(=O)(O)OC[C@@H](O)CO)OC(=O)CCCc1ccc(N(CCCl)CCCl)cc1`, for which the IC50 in test [1] is 97 µM; in test [6], 8 µM; in test [2], greater than 200 µM; in test [4] it was 36 µM; in test [5] it was 10 µM; in test [3], greater than 200 µM.
